Reference: ChEMBL document CHEMBL1773060, “Two-step synthesis of novel, bioactive derivatives of the ubiquitous cofactor nicotinamide adenine dinucleotide (NAD)” (J Med Chem, 2011)
Activity calls are given as the source filed them. No cut-off for these calls is given here.

Columns and labels:
[1] = molecular target: T1, NAD-dependent protein deacetylase sirtuin-1 (Homo sapiens) (UniProt Q96EB6); assay: Inhibition of human recombinant GST-tagged SIRT1 at 50 uM after 4 hrs by homogeneous fluorescent deacetylase assay
T1 sequence (whole entry): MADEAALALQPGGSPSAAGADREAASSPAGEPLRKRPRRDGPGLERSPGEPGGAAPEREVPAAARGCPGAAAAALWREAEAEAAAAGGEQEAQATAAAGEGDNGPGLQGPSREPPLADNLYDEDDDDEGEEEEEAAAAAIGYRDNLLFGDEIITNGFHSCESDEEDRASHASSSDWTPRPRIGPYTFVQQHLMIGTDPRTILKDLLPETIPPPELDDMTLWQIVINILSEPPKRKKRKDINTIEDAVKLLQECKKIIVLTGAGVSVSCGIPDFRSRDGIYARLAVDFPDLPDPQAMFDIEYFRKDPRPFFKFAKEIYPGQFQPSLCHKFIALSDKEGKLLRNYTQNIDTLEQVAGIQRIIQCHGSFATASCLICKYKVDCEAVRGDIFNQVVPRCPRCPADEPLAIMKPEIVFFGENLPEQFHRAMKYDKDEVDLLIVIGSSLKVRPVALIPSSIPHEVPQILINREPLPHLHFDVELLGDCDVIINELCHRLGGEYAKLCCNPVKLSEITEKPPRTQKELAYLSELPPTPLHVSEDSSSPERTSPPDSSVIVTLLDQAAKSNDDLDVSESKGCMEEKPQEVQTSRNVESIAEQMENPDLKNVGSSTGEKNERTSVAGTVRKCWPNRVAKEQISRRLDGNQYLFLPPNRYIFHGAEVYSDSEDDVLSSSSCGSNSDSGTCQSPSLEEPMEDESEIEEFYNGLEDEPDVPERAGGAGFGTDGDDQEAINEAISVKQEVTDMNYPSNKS

[2] = molecular target: T2, NAD-dependent protein deacetylase sirtuin-2 (Homo sapiens) (UniProt Q8IXJ6); assay: Inhibition of human recombinant N-terminally His6-tagged SIRT2 at 50 uM after 4 hrs by homogeneous fluorescent deacetylase assay
T2 sequence (whole entry): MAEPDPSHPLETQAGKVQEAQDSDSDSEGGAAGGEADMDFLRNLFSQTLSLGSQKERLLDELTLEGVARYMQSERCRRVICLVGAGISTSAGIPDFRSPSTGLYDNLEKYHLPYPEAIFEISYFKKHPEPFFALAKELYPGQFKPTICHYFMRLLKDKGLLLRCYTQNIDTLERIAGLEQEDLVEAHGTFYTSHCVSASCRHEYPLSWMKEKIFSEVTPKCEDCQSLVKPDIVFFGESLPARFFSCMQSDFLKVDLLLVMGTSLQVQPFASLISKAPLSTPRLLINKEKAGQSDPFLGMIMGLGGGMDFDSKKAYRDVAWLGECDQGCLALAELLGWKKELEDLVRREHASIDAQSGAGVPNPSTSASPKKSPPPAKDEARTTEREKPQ

[3] = molecular target: T2, NAD-dependent protein deacetylase sirtuin-2 (Homo sapiens); assay: Activity at human recombinant GST-tagged SIRT2 assessed as conversion of […] at 500 uM by fluorescence-based assay; conditions: in the assay text read “His6-tagged” for “GST-tagged”
Method in brief: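 Analogues, with NAD for comparison, were supplied at 500 μM as cosubstrate in place of NAD, in 8.3% (v/v) DMSO. Reaction used Z-(Ac)Lys-AMC (10.5 μM), 4 h at 37 °C. Trypsin/nicotinamide development followed, then fluorescence at ex 390/em 460 nm. Conversion compared against a blank without cofactor.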

[4] = molecular target: T1, NAD-dependent protein deacetylase sirtuin-1 (Homo sapiens); assay: Activity at human recombinant GST-tagged SIRT1 assessed as conversion of acetyllysine substrate to 7-amino-4-methylcoumarin at 500 uM by fluorescence-based assay

Row | Compound | inhibition [1] | inhibition [2] | Activity [3] | Activity [4]
1 | Nc1ncnc2c1nc(Br)n2[C@@H]1O[C@H](COP(=O)(O)O)[C@@H](O)[C@H]1O | < 10% | < 10% | – | –
2 | Nc1ncnc2c1nc(-c1ccccc1)n2[C@@H]1O[C@H](CO)[C@@H](O)[C@H]1O | < 10% | < 10% | – | –
3 | NC(=O)c1ccc[n+]([C@@H]2O[C@H](COP(=O)([O-])OP(=O)(O)OC[C@H]3O[C@@H](n4c(-c5ccco5)nc5c(N)ncnc54)[C@H](O)[C@@H]3O)[C@@H](O)[C@H]2O)c1 | 16% | 35% | – | –
4 | NC(=O)c1ccc[n+]([C@@H]2O[C@H](COP(=O)([O-])OP(=O)(O)OC[C@H]3O[C@@H](n4c(-c5ccccc5)nc5c(N)ncnc54)[C@H](O)[C@@H]3O)[C@@H](O)[C@H]2O)c1 | 17% | – | Active | Active
5 | Cc1ccc(-c2nc3c(N)ncnc3n2[C@@H]2O[C@H](COP(=O)(O)OP(=O)([O-])OC[C@H]3O[C@@H]([n+]4cccc(C(N)=O)c4)[C@H](O)[C@@H]3O)[C@@H](O)[C@H]2O)cc1 | 20% | – | – | –

Next, values leading:

Row | inhibition [1] | inhibition [2] | Activity [3] | Activity [4] | Compound
6 | 18% | – | – | – | COc1ccc(-c2nc3c(N)ncnc3n2[C@@H]2O[C@H](COP(=O)(O)OP(=O)([O-])OC[C@H]3O[C@@H]([n+]4cccc(C(N)=O)c4)[C@H](O)[C@@H]3O)[C@@H](O)[C@H]2O)cc1
7 | < 10% | 16% | – | – | Nc1ncnc2c1nc(Br)n2[C@@H]1O[C@H](CO)[C@@H](O)[C@H]1O
8 | 31% | – | – | – | NC(=O)c1ccc[n+]([C@@H]2O[C@H](COP(=O)([O-])OP(=O)(O)OC[C@H]3O[C@@H](n4c(Br)nc5c(N)ncnc54)[C@H](O)[C@@H]3O)[C@@H](O)[C@H]2O)c1
9 | 30% | – | – | – | NC(=O)c1ccc[n+]([C@@H]2O[C@H](COP(=O)([O-])OP(=O)(O)OC[C@H]3O[C@@H](n4c(-c5ccc(Cl)cc5)nc5c(N)ncnc54)[C@H](O)[C@@H]3O)[C@@H](O)[C@H]2O)c1
